Measured values from ChEMBL document CHEMBL1144353 (J Med Chem, 2005).

Key:
[1] = Equilibrium dissociation constant for Voltage-gated calcium channel alpha2-delta subunit as inhibition of [3H]gabapentin binding to pig brain membranes; design: species or system Sus scrofa, Membrane
Procedure, shortened: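 Pig cortical membranes (10-20 µg protein/well) with wheat germ agglutinin SPA beads and 30 nM [3H]gabapentin in 10 mM HEPES/10 mM MgSO4, pH 7.4, incubated overnight (15-24 h) at room temperature, then scintillation counted. Mean ± SEM, N = 4.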

[2] = Inhibition of [3H]leucine uptake into CHO cells; type: functional, cell-based, Cricetulus griseus
Procedure, shortened: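 CHO-K1 monolayers (90-100% confluent) were washed twice for 20 min at 37 °C in Na+-free choline buffer. Cells were then exposed for 2 min at room temperature to 2 µCi/mL L-[3H]leucine with test compound, 10 mM to 300 nM in half-log steps, in duplicate. Controls were no drug and 10 mM L-leucine. Uptake was stopped with cold buffer washes and counted by scintillation. IC50 from nonlinear least-squares regression.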

Rattus norvegicus [3] = assay: Plasma levels 2 hours after peroral dosing of 30 mg/kg in rats was determined; type: functional, organism-based; design: dose 30 mg/kg
Procedure, shortened: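 Sprague-Dawley rats were given a single 30 mg/kg oral dose. Plasma was sampled 2 h after dosing, with brain levels taken at the same time point, and drug concentration is reported in ng/mL.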

Rattus norvegicus [4] = assay: Brain levels 2 hours after peroral dosing of 30 mg/kg in rats was determined; type: functional; details: route oral
Procedure, shortened: (§1)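 Sprague-Dawley rats were dosed orally at 30 mg/kg and sampled at 2 h. Brain and plasma levels were measured in ng/mL, and B/P is the brain-to-plasma ratio.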

Rattus norvegicus [5] = assay: Ratio of brain level and plasma level 2 hours after peroral dosing of 30 mg/kg in rats was determined; type: functional, organism-based; design: dose 30 mg/kg; procedure, shortened: as §1
[6] = system: System L amino acid transporter (Cricetulus griseus); assay: Inhibition of [3H]leucine uptake by L-amino acid transporter system in Chinese hamster ovary cells

Row | SMILES | Ki [1] | IC50 ([2]; Cricetulus griseus, CHO, 2 min) | IC50 ([2]; cho) | other results
1 | CCCC1(CCC)CC1(CN)C(=O)O (stereo unspecified) | 0.2 µM | > 2490 µM |  | 
2 | NCC1(C(=O)O)CC12CCCCC2 (stereo unspecified) | 0.013 µM | > 2490 µM |  | Plasma level (Rattus norvegicus [3]): 7070 ng/mL; Brain level (Rattus norvegicus [4]): 385 ng/mL; B/P (Rattus norvegicus [5]): 0.054; IC50 [6]: > 2490 µM
3 | CC(C)C[C@H](CN)CC(=O)O [PREGABALIN] |  |  |  | Plasma level (Rattus norvegicus [3]): 19400 ng/mL; IC50 [6]: 158 µM
4 | CC(C)C1CC1(CN)C(=O)O (stereo unspecified) | 0.34 µM | > 8300 µM |  | 
5 | NCC1(C(=O)O)CC12CCCC2 (stereo unspecified) | 0.023 µM | > 8300 µM |  | 
6 | CC(C)CC1CC1(CN)C(=O)O (stereo in doubt; 36) | 0.33 µM |  | > 2490 µM | 
7 | CC(C)CC1CC1(CN)C(=O)O (stereo in doubt) | 0.037 µM |  | > 8300 µM | 
8 | NCC1(C(=O)O)CC1 | > 10 µM | > 8300 µM |  | 
9 | CCC(CC)C1CC1(CN)C(=O)O (stereo in doubt; 12) | 0.56 µM |  | > 8300 µM | 
10 | NCC1(C(=O)O)CC12CCC2 (stereo unspecified) | 0.2 µM | > 2490 µM |  | 
11 | CCC(CC)C1CC1(CN)C(=O)O (stereo in doubt) | 0.63 µM |  | > 2490 µM | 
